In ChEMBL document CHEMBL1141462, “Tetranorclerodanes and clerodane-type diterpene glycosides from Dicranopteris dichotoma” (J Nat Prod, 2007):

Columns and labels:
[1] = Cytotoxicity against C8166 cells by MTT assay; format: cell-based; conditions: human
Method in brief: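 C8166 cells were used, with viability read by MTT. Cytotoxicity was expressed as CC50.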

[2] = system: Human immunodeficiency virus 1; experiment: Antiviral activity against HIV1; format: functional, organism-based
Method in brief: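 HIV-1 activity was measured as inhibition of virus-induced cytopathic effect and reported as EC50.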

[3] = Selectivity index, CC50 against C8166 cell/ EC50 against HIV1; format: functional
Method in brief: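 The ratio is CC50 divided by EC50. CC50 comes from MTT cytotoxicity in C8166 cells, and EC50 from inhibition of HIV-1 cytopathic effect.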

| Compound | CC50 [1] [µM] | EC50 [2] [µM] | Ratio CC50/EC50 [3] |
| --- | --- | --- | --- |
| CC1=CCC[C@@H]2[C@@](C)(CC/C(C)=C/CO)[C@H](C)C[C@H](O[C@@H]3O[C@@H](C)[C@H](O[C@@H]4O[C@H](CO)[C@@H](O)[C@H](O)[C@H]4O)[C@@H](O)[C@H]3O)[C@@]12C | 325 | 85.1 | >3.82 |
| C=C[C@](C)(O)CC[C@@]1(C)[C@H](C)C[C@H](O[C@@H]2O[C@@H](C)[C@H](O[C@@H]3O[C@H](COC(C)=O)[C@@H](O)[C@H](O)[C@H]3O)[C@@H](O)[C@H]2O)[C@@]2(C)C(C)=CCC[C@H]12 | 121 | 110 | 1.1 |
| Cc1cn([C@H]2C[C@H](N=[N+]=[N-])[C@@H](CO)O2)c(=O)[nH]c1=O [ZIDOVUDINE] | 5750 | 0.0147 | 390406.06 |
| CC(=O)OC[C@H]1O[C@@H](O[C@@H]2[C@@H](O)[C@@H](O)[C@H](O[C@H]3C[C@@H](C)[C@](C)(CC/C(C)=C/CO)[C@H]4CCC=C(C)[C@]34C)O[C@H]2C)[C@H](O)[C@@H](O)[C@@H]1O | 136 | 76.3 | 1.78 |
| CC1=CCC[C@@H]2[C@@](C)(CC(=O)O)[C@H](C)C[C@H](O)[C@@]12C [AYLTHONIC ACID] | 751 | 197 | >3.81 |
| C[C@@H]1C[C@H](O)[C@@]2(C)C(C=O)=CCC[C@@H]2[C@@]1(C)CC(=O)O | 713 | 325 | >2.19 |
| C=C[C@](C)(O)CC[C@@]1(C)[C@H](C)C[C@H](O[C@@H]2O[C@@H](C)[C@H](O[C@@H]3O[C@H](CO)[C@@H](OC(C)=O)[C@H](O)[C@H]3O)[C@@H](O)[C@H]2O)[C@@]2(C)C(C)=CCC[C@H]12 | 305 | 145 | >2.09 |
| C[C@@H]1C[C@H](O)[C@@]2(C)C(CO)=CCC[C@@H]2[C@@]1(C)CC(=O)O | 709 | 302 | >2.34 |
| C=C[C@@](C)(O)CC[C@@]1(C)[C@H](C)C[C@H](O)[C@@]2(C)C(C)=CCC[C@H]12 | 653 | 59.4 | >10.99 |
